# Reference: article PMC4739608 (The Journal of Cell Biology, 2016)
# Tests used:
# [1] = test system: HFF cells; test: Immunofluorescence of IACs in HFF cells; type: cell-based, human; conditions: HFFs prespread on FN, 3 µM FAK [i] or 10 µM PF228, 1 h
# Summary of the method: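 Cells were grown on FN-coated (10 µg/ml) coverslips or glass-bottom dishes. HFFs were spread on FN for 1 h before inhibitor or DMSO was added. Cells were fixed in 4% paraformaldehyde for 7 min, then permeabilized with 0.5% Triton X-100 for 10 min. Primary antibodies were applied for 1 h and secondaries for 30 min, in 2% BSA at RT. Stained areas >10 pixels were normalized to total cell area, with count and size per cell.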
# [2] = test system: NIH3T3 cells; test: Immunofluorescence of IACs in NIH3T3 cells; type: cell-based, mouse; conditions: NIH3T3 on FN, 3 µM FAK [i] or 10 µM PF228, 1 h
# [3] = test system: HFF cells; test: Crystal violet proliferation assay; type: cell-based, human; conditions: up to 4 d, total cell number by crystal violet
# [4] = test system: consensus adhesome proteins; conditions: three other studies; ref Horton et al., 2015b; cited from earlier work
smiles,measurement,setting,value
CS(=O)(=O)c1cccc(CNc2nc(Nc3ccc4c(c3)CCC(=O)N4)ncc2C(F)(F)F)c1 [PF228],FAK^Y397 levels by immunofluorescence,[1],significantly reduced
same,"area and numbers of vinculin- or paxillin-containing IACs, and the actin cytoskeleton",[1],unaffected
same,FAK^Y397 levels by immunofluorescence,[2],reduction of FAK^Y397 levels
same,vinculin- or paxillin-containing IACs,[2],did not affect
"CN1CCN(CCOc2cc(OC3CCOCC3)c3c(Nc4c(Cl)ccc5c4OCO5)ncnc3c2)CC1 [Src [i], N-(5-chloro-1,3-benzodioxol-4-yl)-7-[2-(4-methylpiperazin-1-yl)ethoxy]-5-(tetrahydro-2H-pyran-4-yloxy)quinazolin-4-amine]",inhibition of proliferation relative to DMSO,[3],30%
Cc1ccc2c(c1)C(=O)C1(O)CCN(c3ccccc3)C1=N2 (stereo not drawn) [blebbistatin],"consensus adhesome proteins, mean fold decrease upon blebbistatin treatment",[4],2.1 fold
